19 compounds from ChEMBL document CHEMBL2434829, “Synthesis of new andrographolide derivatives and evaluation of their antidyslipidemic, LDL-oxidation and antioxidant activity” (2013) can be followed below.

Calls of active or inactive are those of the source. No cut-off for these calls is given here.

The nature of assay [1]: Antioxidant activity assessed as decrease in superoxide anions level by measuring formation of formazone at 200 ug/ml after 30 mins by spectrophotometric analysis relative to control. More on the design: scale not given: the % may be the effect or the level left. Format: functional. An outline of the steps:
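Superoxide made enzymatically with xanthine ([…]), xanthine oxidase (0.04 U) and nitroblue tetrazolium (320 µM) in 100 mM phosphate buffer pH 8.2. Compound at 200 µg/mL, sonicated in buffer. Incubated 37 °C for 30 min, stopped with glacial acetic acid, formazan read spectrophotometrically. Allopurinol as standard.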

Assay [2] concerns Rattus norvegicus. Briefly: Antidyslipidemic activity in Charles foster rat assessed as decrease in triton WR-1339-induced triglyceride level in plasma at 100 mg/kg, po after 18 hrs relative to triton-treated rat. It is filed as functional. More on the design: scale not given: the % may be the effect or the level left. The essentials: (§1)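 Male adult Charles Foster rats (200–225 g), six per group. Triton WR-1339 400 mg/kg i.p., with test agent given orally at the same time as a gum acacia suspension in water; food withdrawn. Controls received vehicle. At 18 h, retro-orbital EDTA blood taken and centrifuged 2500 × g for 10 min at 4 °C. Plasma diluted 1:3 in saline; TC, PL and TG read enzymatically on an autoanalyzer. Percent change against triton group.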

Assay [3] is described as follows: Antioxidant activity assessed as reduction of microsomal lipid per-oxidation level by measuring formation of malondialdehyde at 200 ug/ml after 90 mins by spectrophotometric analysis relative to control. It is filed as functional. On the set-up: scale not given: the % may be the effect or the level left.
A short description of assay [4]: Antioxidant activity assessed as decrease in hydroxyl radicals level by measuring formation of malondialdehyde at 200 ug/ml after 90 mins by spectrophotometric analysis relative to control. It is filed as functional. More on the design: scale not given: the % may be the effect or the level left. The essentials: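 Hydroxyl radicals generated without enzyme from deoxyribose 2.8 mM, FeSO4·7H2O 2 mM, sodium ascorbate 2.0 mM and H2O2 2.8 mM in 50 mM KH2PO4 pH 7.4. Compound at 200 µg/mL. Incubated 37 °C for 90 min. Mannitol as standard.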

Assay [5] concerns Rattus norvegicus. As to the kind of experiment: Antidyslipidemic activity in Charles foster rat assessed as decrease in triton WR-1339-induced phospholipid level in plasma at 100 mg/kg, po after 18 hrs relative to triton-treated rat. It is filed as functional. More on the design: scale not given: the % may be the effect or the level left. An outline of the steps:
as §1

The test system of assay [6] is Rattus norvegicus. As to the kind of experiment: Antidyslipidemic activity in Charles foster rat assessed as increase in triton WR-1339-reduced post heparin lipolytic activity level in plasma at 100 mg/kg, po after 18 hrs by spectrophotometric analysis relative to triton-treated rat. It is filed as functional. More on the design: scale not given: the % may be the effect or the level left. An outline of the steps: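 Triton WR-1339 hyperlipidemia in male Charles Foster rats: 400 mg/kg i.p. plus oral dose in gum acacia vehicle, fasted, 6 rats/group. Plasma taken 18 h later from retro-orbital blood. Post-heparin lipolytic activity measured spectrophotometrically as nmol free fatty acids formed/h/ml plasma. Percent change against triton-only rats; mean ± SD.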

Assay [7] concerns Rattus norvegicus. As to the kind of experiment: Antidyslipidemic activity in Charles foster rat assessed as decrease in triton WR-1339-induced total cholesterol level in plasma at 100 mg/kg, po after 18 hrs relative to triton-treated rat. Format: functional. On the set-up: scale not given: the % may be the effect or the level left. An outline of the steps:
as §1

Assay [8] relates to Rattus norvegicus. As to the kind of experiment: Antidyslipidemic activity in Charles foster rat assessed as increase in triton WR-1339-reduced lipoprotein lipase level in liver at 100 mg/kg, po relative to triton-treated rat. It is filed as functional, organism-based. On the set-up: dose 100 mg/kg. An outline of the steps:
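Rats given triton WR-1339 (400 mg/kg i.p.) with oral test agent in gum acacia, 6 per group. Liver homogenized 10% w/v in cold 100 mM phosphate buffer pH 7.2 and assayed for total lipoprotein lipase lipolytic activity. Mean ± SD.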

Regarding `C=C1CC[C@@H]2[C@](C)(CO)[C@H](O)CC[C@@]2(C)[C@@H]1C/C=C1/C(=O)OC[C@H]1OC(C)=O`, the Activity in assay [1] was found to be 19%; in the assay on Rattus norvegicus [2], 15%; in assay [3] it was 19%; in assay [4] it was 17%; in the assay with Rattus norvegicus [5], 13%; with Rattus norvegicus [6], 7%. Besides, the Activity with Rattus norvegicus [7] is 13%.
Consider `Cc1c(C)c2c(c(C)c1O)CC[C@@](C)(CCC[C@H](C)CCC[C@H](C)CCCC(C)C)O2`, for which, in assay [3], the Activity amounted to 55%.
Regarding `CC1CC[C@@H]2[C@](C)(CO)[C@H](O)CC[C@@]2(C)[C@@H]1CCC1C(=O)OC[C@H]1O` (stereo partly specified), the Activity turned out to be 13% in assay [1]; 15% in the assay on Rattus norvegicus [2]; 14% in assay [3]; 17% in assay [4]; 13% in the assay with Rattus norvegicus [5]; 4% with Rattus norvegicus [6]. In the assay on Rattus norvegicus [7], the Activity is listed as 11%.
As to `C=C1CC[C@@H]2[C@](C)(COS(=O)(=O)c3c(C)cc(C)cc3C)[C@H](O)CC[C@@]2(C)[C@@H]1C/C=C1/C(=O)OC[C@H]1OC(C)=O`, the Activity in assay [1] stood at 31%; with Rattus norvegicus [2], 11%; in assay [3], 26%; in assay [4], 28%; in the assay with Rattus norvegicus [5] it was 14%; in the assay on Rattus norvegicus [6], 6%. In addition, the Activity in the assay on Rattus norvegicus [7] was 12%.
`C[C@]1(CO)[C@H]2CC[C@@]3(CO3)[C@@H](C/C=C3/C(=O)OC[C@H]3O)[C@]2(C)CC[C@H]1O`: the Activity was 17% in assay [1]; 14% in the assay with Rattus norvegicus [2]; 14% in assay [3]; 15% in assay [4]; 17% in the assay with Rattus norvegicus [5]; 6% with Rattus norvegicus [6]. The Activity in the assay with Rattus norvegicus [7] is 15%.
As to `C=C1CC[C@@H]2[C@](C)(COS(=O)(=O)c3ccc(C)cc3)[C@H](O)CC[C@@]2(C)[C@@H]1C/C=C1/C(=O)OC[C@H]1OC(C)=O`, the Activity in assay [1] was 27%; with Rattus norvegicus [2], 22%; in assay [3], 29%; in assay [4] it was 30%; in the assay with Rattus norvegicus [5] it was 22%; in the assay on Rattus norvegicus [6] it was 13%. For the same compound, in the assay with Rattus norvegicus [7], the Activity is listed as 20%.
In the case of `C=C1CC[C@@H]2[C@](C)(COC(C)=O)[C@H](OC(C)=O)CC[C@@]2(C)[C@@H]1C/C=C1/C(=O)OC[C@H]1OC(C)=O`, the Activity was found to be 12% in assay [1]; 18% in the assay with Rattus norvegicus [2]; 11% in assay [3]; 16% in assay [4]; 16% in the assay with Rattus norvegicus [5]; 11% in the assay with Rattus norvegicus [6]. In the assay on Rattus norvegicus [7], the Activity is 19%.
For `CC1CC[C@@H]2[C@](C)(CO)[C@H](O)CC[C@@]2(C)[C@@H]1C/C=C1/C(=O)OC[C@H]1O` (stereo partly specified), the Activity in assay [1] is 19%; with Rattus norvegicus [2] it was 15%; in assay [3], 17%; in assay [4] it was 15%; in the assay with Rattus norvegicus [5], 17%; in the assay on Rattus norvegicus [6], 5%. Moreover, the Activity in the assay on Rattus norvegicus [7] was 14%.
Regarding `C=C1CC[C@@H]2[C@](C)(CO)[C@H](O)CC[C@@]2(C)[C@@H]1CCC1=CCOC1=O` [DEOXYANDROGRAPHOLIDE], the Activity was 11% in assay [1]; 12% with Rattus norvegicus [2]; 13% in assay [3]; 16% in assay [4]; 14% with Rattus norvegicus [5]; 6% with Rattus norvegicus [6]. For the same compound, the Activity with Rattus norvegicus [7] is reported as 17%.
For `C=C1CC[C@@H]2[C@](C)(COS(=O)(=O)c3c(C)cc(C)cc3C)[C@H](O)CC[C@@]2(C)[C@@H]1C/C=C1/C(=O)OC[C@H]1O`, the Activity in assay [1] was 23%; in the assay with Rattus norvegicus [2], 20%; in assay [3], 26%; in assay [4], 25%; in the assay on Rattus norvegicus [5] it was 20%; in the assay with Rattus norvegicus [6] it was 12%. For the same compound, the Activity with Rattus norvegicus [7] turned out to be 22%.
As to `OC[C@@H](O)[C@@H](O)[C@H](O)[C@H](O)CO`, the Activity in assay [4] amounted to 50%.
Regarding `C=C1CC[C@@H]2[C@](C)(CO)[C@H](O)CC[C@@]2(C)[C@@H]1C/C=C1\C=COC1=O`, the Activity came out at 16% in assay [1]; 18% with Rattus norvegicus [2]; 13% in assay [3]; 18% in assay [4]; 17% with Rattus norvegicus [5]; 10% in the assay with Rattus norvegicus [6]. Moreover, the Activity in the assay with Rattus norvegicus [7] was 19%.
On to `C=C1CC[C@H]2[C@@](C)(CCC(=O)[C@@]2(C)C=O)[C@@H]1C/C=C1/C(=O)OC[C@H]1O`, for which the Activity in assay [1] was 16%; with Rattus norvegicus [2] it was 10%; in assay [3], 14%; in assay [4], 12%; in the assay with Rattus norvegicus [5], 10%; with Rattus norvegicus [6] it was 4%. In the assay on Rattus norvegicus [7], the Activity is 13%.
For the compound `C=C1CC[C@@H]2[C@]3(C)COC(C)(C)O[C@@H]3CC[C@@]2(C)[C@@H]1C/C=C1/C(=O)OC[C@H]1OC(C)=O`, the Activity came to 23% in assay [1]; 13% with Rattus norvegicus [2]; 26% in assay [3]; 25% in assay [4]; 14% in the assay on Rattus norvegicus [5]; 5% with Rattus norvegicus [6]. Besides, in the assay with Rattus norvegicus [7], the Activity was found to be 16%.
For `Oc1ncnc2[nH]ncc12`, the Activity in assay [1] came out at 54%.
For `CC(C)OC(=O)C(C)(C)Oc1ccc(C(=O)c2ccc(Cl)cc2)cc1` [FENOFIBRATE], the Activity in the assay on Rattus norvegicus [2] turned out to be 33%; in the assay with Rattus norvegicus [5], 33%; in the assay on Rattus norvegicus [6] it was 17%; in the assay on Rattus norvegicus [7], 32%. In addition, in the assay on Rattus norvegicus [8], the outcome was Active.
For `C=C1CC[C@@H]2[C@]3(C)COC(C)(C)O[C@@H]3CC[C@@]2(C)[C@@H]1C/C=C1/C(=O)OC[C@H]1O`, the Activity was 15% in assay [1]; 15% in the assay on Rattus norvegicus [2]; 17% in assay [3]; 11% in assay [4]; 12% in the assay on Rattus norvegicus [5]; 6% in the assay with Rattus norvegicus [6]. Also, the Activity in the assay on Rattus norvegicus [7] is listed as 16%.
For `C=C1CC[C@@H]2[C@](C)(CO)[C@H](O)CC[C@@]2(C)[C@@H]1CCC1C(=O)OC[C@H]1O` (stereo partly specified), the Activity was 14% in assay [1]; 11% with Rattus norvegicus [2]; 10% in assay [3]; 11% in assay [4]; 10% with Rattus norvegicus [5]; 5% with Rattus norvegicus [6]. Also, the Activity with Rattus norvegicus [7] was found to be 12%.
Turning to `Cc1ccc(C)c(OCCCC(C)(C)C(=O)O)c1` [GEMFIBROZIL], the Activity is listed as 28% with Rattus norvegicus [2], 30% in the assay with Rattus norvegicus [5], 16% in the assay on Rattus norvegicus [6] and 30% in the assay on Rattus norvegicus [7]. Moreover, in the assay with Rattus norvegicus [8], the outcome was Active.
